From ChEMBL document CHEMBL6071208, “Promoting Apoptosis in MCF-7 Cells via ROS Generation by Quinolino-triazoles Derived from One-Pot Telescopic Synthesis” (ACS Med Chem Lett, 2024)
The source made the active and inactive calls. No cut-off for these calls is given here.

Experiments:
MCF7 [1] = test: Cytotoxicity against human MCF7 cells assessed inhibition of cell proliferation measured for 24 hrs by MTT assay; format: functional, cell-based; conditions: MCF7, 24 h
In short: (§1)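 MTT read-out of proliferation after 24 h exposure; MCF-7 breast cancer cells alongside noncancerous human embryonic kidney HEK-293 cells. IC50 in μM taken as the average ± SD of three individual experiments.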

MCF7 [2] = test: Induction of apoptosis in human MCF7 cells assessed as increase in Bax mRNA expression at 12 uM measured for 24 hrs bt RT-PCR analysis; format: functional, cell-based
In short: (§2)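 mRNA levels of Bax, Bad (pro-apoptotic) and Bcl-2 (anti-apoptotic) measured in treated MCF-7 cells relative to untreated control. Mean ± SD of three independent studies.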

MCF7 [3] = test: Induction of apoptosis in human MCF7 cells assessed as increase in number of late apoptotic cells at 12 uM incubated for 24 hrs by acridine orange/EtBr staining based fluorescence microscopic analysis
MCF7 [4] = test: Induction of apoptosis in human MCF7 cells assessed as increase in Bad mRNA expression at 12 uM measured for 24 hrs bt RT-PCR analysis; format: functional, cell-based; in short: as §2
MCF7 [5] = test: Induction of DNA fragmentation in human MCF7 cells assessed as increase in condensed nuclei at 12 uM measured for 24 hrs by DAPI staining based fluorescence microscopic analysis; format: functional, cell-based
In short: (§3)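 MCF-7 nuclei stained with DAPI after exposure, with cisplatin (5 μM) as reference. Fluorescence microscopy scored condensed and fragmented nuclei. Images represent three individual experiments. Scale bar 150 μm.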

Mitochondrial membrane [6] = test: Induction of mitochondrial membrane potential loss in human MCF7 cells assessed as increase in fluorescence intensity at 12 uM measured for 24 hrs by rhodamine-123 dye based flow cytometry analysis (reference value: 8%)
In short: (§4)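 MCF-7 cells stained with rhodamine-123. Flow cytometry gave the percentage of cells with mitochondrial membrane potential loss against the untreated basal control. Mean ± SD of three independent investigations.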

[7] = Drug localization in human MCF7 cells at 12 uM incubated for 24 hrs by DAPI staining based confocal fluorescence microscopic analysis; format: ADME, cell-based; conditions: mcf7, 24 h
MCF7 [8] = test: Induction of apoptosis in human MCF7 cells assessed as increase in number of necrotic cells at 12 uM incubated for 24 hrs by acridine orange/EtBr staining based fluorescence microscopic analysis
Mitochondrial membrane [9] = test: Induction of mitochondrial membrane potential loss in human MCF7 cells assessed as increase in fluorescence intensity at 12 uM measured for 24 hrs by rhodamine-123 dye based flow cytometry analysis; in short: as §4
MCF7 [10] = test: Induction of intracellular ROS generation in human MCF7 cells at 12 uM incubated for 24 hrs by DCFDA staining based fluorescence microscopic analysis; format: functional, cell-based
In short: (§5)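 DCFDA-loaded MCF-7 cells imaged by fluorescence microscopy at 20× for qualitative ROS signal. Cisplatin serves as standard. Images represent three experiments. Scale bar 150 μm.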

MCF7 [11] = test: Induction of ROS production in human MCF7 cells assessed as increase in ROS level at 12 uM incubated for 24 hrs by DCFH-DA staining based flow cytometry analysis; format: functional, cell-based
In short: (§6)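 Intracellular ROS measured with the H2DCFDA probe. Esterase-deacetylated dye is oxidised to fluorescent DCF (ex 498/em 522 nm). Flow cytometry gave the percentage of ROS-positive MCF-7 cells against untreated control, with cisplatin (5 μM) as positive control. Mean ± SD of three independent investigations.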

HEK293 = test: Cytotoxicity against HEK293 cells assessed inhibition of cell proliferation measured after 24 hrs by MTT assay; format: toxicity, cell-based; conditions: human, hek293, 24 h; in short: as §1
MCF7 [12] = test: Induction of DNA fragmentation in human MCF7 cells assessed as increase in fragmented nuclei at 12 uM measured for 24 hrs by DAPI staining based fluorescence microscopic analysis; format: functional, cell-based; in short: as §3
MCF7 [13] = test: Induction of apoptosis in human MCF7 cells assessed as decrease in Bcl-2 mRNA expression at 12 uM measured for 24 hrs bt RT-PCR analysis; format: functional, cell-based; in short: as §2
Mitochondrial membrane [14] = test: Induction of mitochondrial membrane potential loss in human MCF7 cells assessed as increase in fluorescence intensity at 10 uM measured for 24 hrs by rhodamine-123 dye based flow cytometry analysis (reference value: 8%); in short: as §4
MCF7 [15] = test: Induction of apoptosis in human MCF7 cells assessed as increase in Bad mRNA expression at 10 uM measured for 24 hrs bt RT-PCR analysis; format: functional, cell-based; in short: as §2
MCF7 [16] = test: Induction of ROS production in human MCF7 cells assessed as increase in ROS level at 10 uM incubated for 24 hrs by DCFH-DA staining based flow cytometry analysis; format: functional, cell-based; in short: as §6
MCF7 [17] = test: Induction of DNA fragmentation in human MCF7 cells assessed as increase in condensed nuclei at 10 uM measured for 24 hrs by DAPI staining based fluorescence microscopic analysis; format: functional, cell-based; in short: as §3
[18] = Drug localization in cytoplasm of human MCF7 cells assessed as increase in red fluorescence at 10 uM incubated for 24 hrs by DAPI staining based confocal fluorescence microscopic analysis; format: ADME, subcellular; conditions: mcf7, 24 h
MCF7 [19] = test: Induction of apoptosis in human MCF7 cells assessed as decrease in Bcl-2 mRNA expression at 10 uM measured for 24 hrs bt RT-PCR analysis; format: functional, cell-based; in short: as §2
MCF7 [20] = test: Induction of apoptosis in human MCF7 cells assessed as increase in Bax mRNA expression at 10 uM measured for 24 hrs bt RT-PCR analysis; format: functional, cell-based; in short: as §2
MCF7 [21] = test: Induction of DNA fragmentation in human MCF7 cells assessed as increase in fragmented nuclei at 10 uM measured for 24 hrs by DAPI staining based fluorescence microscopic analysis; format: functional, cell-based; in short: as §3
MCF7 [22] = test: Induction of apoptosis in human MCF7 cells assessed as increase in early apoptotic cells at 10 uM incubated for 24 hrs by acridine orange/EtBr staining based fluorescence microscopic analysis; format: functional, cell-based
In short: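 Acridine orange/ethidium bromide dual staining of MCF-7 cells, with cisplatin (5 μM) as reference. Fluorescence microscopy classified cells as live (green nuclei), early apoptotic, late apoptotic or necrotic (orange-red nuclei). Images represent three independent experiments.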

Mitochondrial membrane [23] = test: Induction of mitochondrial membrane potential loss in human MCF7 cells assessed as increase in fluorescence intensity at 10 uM measured for 24 hrs by rhodamine-123 dye based flow cytometry analysis; in short: as §4
[24] = Drug localization in nucleus of human MCF7 cells assessed as increase in red fluorescence at 10 uM incubated for 24 hrs by DAPI staining based confocal fluorescence microscopic analysis; format: ADME, subcellular; conditions: mcf7, 24 h
MCF7 [25] = test: Induction of intracellular ROS generation in human MCF7 cells at 10 uM incubated for 24 hrs by DCFDA staining based fluorescence microscopic analysis; format: functional, cell-based; in short: as §5

CCOC(=O)c1n[nH]nc1-c1cc2cc(C)c(C)cc2nc1Oc1ccc(C#N)cc1
IC50 (MCF7 [1]): 65 µM

CCOC(=O)c1n[nH]nc1-c1cc2ccccc2nc1Oc1ccc(C)cc1
IC50 (MCF7 [1]): 53 µM

NC(=O)c1n[nH]nc1-c1cc2ccccc2nc1Oc1ccc(Br)cc1
Activity (MCF7 [2]): Active | Activity (MCF7 [3]): Active | Activity (MCF7 [4]): Active | Activity (MCF7 [5]): Active | Activity (Mitochondrial membrane [6]): 14% | Drug uptake [7]: Not Active | Activity (MCF7 [8]): Active | IC50 (MCF7 [1]): 12 µM | Activity (Mitochondrial membrane [9]): Active | Activity (MCF7 [10]): Active | Activity (MCF7 [11]): Active | Activity (HEK293): Non-Toxic | Activity (MCF7 [12]): Active | Activity (MCF7 [13]): Active

N#Cc1ccc(Oc2nc3ccccc3cc2-c2n[nH]nc2C(N)=O)cc1
Activity (Mitochondrial membrane [14]): 23% | Activity (MCF7 [15]): Active | Activity (MCF7 [16]): Active | Activity (MCF7 [17]): Active | Drug uptake [18]: Active | Activity (MCF7 [19]): Active | IC50 (MCF7 [1]): 10 µM | Activity (MCF7 [20]): Active | Activity (MCF7 [21]): Active | Activity (MCF7 [22]): Active | Activity (HEK293): Non-Toxic | Activity (Mitochondrial membrane [23]): Active | Drug uptake [24]: Active | Activity (MCF7 [25]): Active

NC(=O)c1n[nH]nc1-c1cc2ccccc2nc1Oc1ccc(I)cc1
IC50 (MCF7 [1]): 17.5 µM

CCOC(=O)c1n[nH]nc1-c1cc2ccc(C)cc2nc1Oc1ccc(I)cc1
IC50 (MCF7 [1]): 20 µM

CCOC(=O)c1n[nH]nc1-c1cc2ccc(C)cc2nc1Oc1ccc(C#N)cc1
IC50 (MCF7 [1]): 19 µM

Cc1ccc(Oc2nc3ccccc3cc2-c2n[nH]nc2C(N)=O)cc1
IC50 (MCF7 [1]): 62.5 µM

CCOC(=O)c1n[nH]nc1-c1cc2ccccc2nc1Oc1ccccc1
IC50 (MCF7 [1]): 90 µM

CCOC(=O)c1n[nH]nc1-c1cc2ccc(C)cc2nc1Oc1ccc(C)cc1
IC50 (MCF7 [1]): 42.5 µM
